Many of the other results were omitted from the sample, so hits are more common in it than they were.
Insulin prom act: activators of insulin promoter-driven GFP, primary screen, imaging, TRM-6 cells (human fetal islet line), eGFP reporter, cell count. activation, % at 2 µM. 0.81% of 130,000 active. plate-scaled: unstimulated 0, stimulated control 100;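 active = activation at 2 µM above a set limit, confirmed on inspection of the cell images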;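 also: share of cells whose green reporter signal exceeds an intensity cutoff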
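System – TRM-6 insulin promoter–eGFP reporter cells · Probe or stimulus – 0.75 µM tamoxifen as reporter inducer · Dosing – single-point 2 µM compound dose · Incubation – tamoxifen pre-incubation 15 h overnight, then compound exposure 48 h at 37 °C · Measured by – fixed-cell fluorescence microscopy, eGFP plus Hoechst · Evaluation – percent GFP-positive cells normalized to per-plate controls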
Numbers without * were called inactive; [ ] = another dose, or the depositor's remark.

SMILES	Insulin prom act
O=C1C2C3C=CC(C3)C2C(=O)N1/N=C/c1cn(Cc2ccccc2)c2ccccc12 (stereo not given)	-5.0
CCOC(=O)C1=C(C(F)(F)F)Nc2ncnn2C1c1ccc(OC)cc1OC (stereo not given)	3.3
CNC(=O)CN(c1cc(OCCOC)c(Cl)cc1Cl)S(=O)(=O)c1ccc(OC)cc1	135.7
O=C1CN(c2ccccc2F)C(=O)CN1c1ccccc1F	411.8*
COc1ccc(/C=N/NC(=O)c2ccncc2)cc1Cn1nc([N+](=O)[O-])c(Br)c1C	393.8*
O=C(COC(=O)c1cccc(NS(=O)(=O)c2ccc(F)c(F)c2)c1)NC(=O)NC1CCCCC1	3.4
C=C(C)CC(NCCc1ccccc1)c1ccco1 (stereo not given)	669.2*[fluoresces]
Cc1ncc([N+](=O)[O-])n1CC(=O)NC1CCCCCC1	0.0
COc1ccc(S(=O)(=O)N2Cc3ccccc3CC2C(=O)Nc2nccs2)cc1 (stereo not given)	-2.9
CCOCCCNC(=O)CN(Cc1ccc(Cl)cc1)S(C)(=O)=O	188.9
O=C(C[n+]1cccc(CNC(=O)c2ccc(OC(F)F)cc2)c1)c1ccccc1	341.2*
CCC(C)/C(C)=N/NC(=O)c1ccc(COc2ccc(Cl)c(C)c2)cc1 (stereo not given)	0.0
Cc1cc(C)c(S(C)(=O)=O)c(N(C)N)n1	-75.0
CCOC(=O)N1CCN(C(=O)/C=C/c2cccc([N+](=O)[O-])c2)CC1	0.0
COc1ccccc1NS(=O)(=O)c1cc(C)ccc1C	9.7
CCCCOC(=O)CNc1n[nH]c(=S)[nH]c1=O	0.0
O=C(Cc1ccccc1)N1CCN(C(=O)c2ccco2)CC1	528.6*
c1ccc(-c2nn3nnnc3c3ccccc23)cc1	174.1
CC(C)(C)n1ncc(Oc2ccc(Oc3cnn(C(C)(C)C)c(=O)c3Cl)cc2)c(Cl)c1=O	-54.7
COc1ccccc1NS(=O)(=O)c1cc([N+](=O)[O-])ccc1N/N=C/c1c(C)[nH]c2ccccc12	260.0*
CCOC(=O)Cc1csc(NC(=O)C(CC(C)C)NC(=O)C2CCCCC2)n1 (stereo not given)	0.0
CC1CCN(C(=O)c2ccc(S(=O)(=O)Cc3ccccc3F)c([N+](=O)[O-])c2)CC1	5.4
CC(=O)Nc1ccc(S(=O)(=O)NCCc2ccccn2)cc1	-7.1
Cc1ccc(CN(Cc2ccco2)S(=O)(=O)c2ccc(S(=O)(=O)NCC3CCCO3)cc2)cc1 (stereo not given)	0.0
Cc1ccc(SC(C)C(=O)NCC(C)C)cc1 (stereo not given)	518.8*
SMILES	Insulin prom act
O=C(CN1CCSC1=NCc1ccccc1)c1ccccc1	0.0
CCn1c(=O)cc(OCC(=O)NCCc2cccc(C)c2)c2ccccc21	129.4*
O=C(Nc1cccc2oc(=O)ccc12)c1ccc([N+](=O)[O-])cc1[N+](=O)[O-]	0.0
COc1cccc(Cn2cnc3c(NS(=O)(=O)c4cc(Cl)ccc4Cl)c(C)c(C)cc32)c1	4.2
CCn1c(COc2ccc(=O)n(-c3ccccc3)n2)nnc1SC	118.2
COc1ccc(-n2c(Cc3cc(=O)[nH]c(=O)[nH]3)nnc2SCC(=O)Nc2cc(C(F)(F)F)ccc2Cl)cc1	255.0*
O=C(CNc1ccc(Oc2ccccc2)cc1)N1CCOCC1	-75.0
CCOC(=O)C1=C(N)OC(CCl)=C(C#N)C1c1ccsc1 (stereo not given)	0.0
CCc1ccc(/C=C/C(=O)c2cc(Br)ccc(=O)c2O)cc1	2.9
Cc1noc(C)c1CSc1nc2sc(C)c(C)c2c(=O)n1C1CCCC1	7.7
CC1SC(c2cccc(Cl)c2)NC1=O (stereo not given)	7.1
CC(/C=N/NC(=O)Cc1cc(=O)[nH][nH]1)=C\c1ccccc1	9.3
O=C(COC(=O)CCc1ccc(S(=O)(=O)N2CCOCC2)cc1)NCc1ccccc1Cl	0.0
CCN1C(=O)/C(=C\N2CCCc3ccccc32)SC1=S	-7.1
COc1cc(C2C3CN(C)CC=C3C(C#N)=C(N)C2(C#N)C#N)ccc1OC(C)C (stereo not given)	257.1*
COc1ccc(NC(=O)c2ccc(COc3ccccc3)o2)cc1	-5.4
CC1CC(C)CN(S(=O)(=O)c2ccc(NC(=O)C3COc4ccccc4O3)cc2)C1 (stereo not given)	925.0*
CC(C)(C)NC(=O)NC(=O)COC(=O)CNS(=O)(=O)c1ccc(Br)cc1Cl	0.0
COc1cc2[nH]ccc(=O)c2cc1OC	0.0
Cc1nn(-c2ccc(C(=O)O)cc2)c(C)c1Oc1ccccc1O	8.1
CCc1ccc(C2=NN(CCC(=O)NC(C)CCc3ccccc3)C(=O)CC2)cc1 (stereo not given)	107.1
CCn1c(SCC(=O)N2CCCc3ccccc32)nnc1-c1ccoc1C	0.0
N#Cc1c(N2CCN(C(=O)c3ccco3)CC2)nc(-c2ccccc2)c2c1CCCC2	-71.4
CC1SC(c2ccc(Cl)cc2)NC1=O (stereo not given)	443.8*
CCOc1ccccc1N(CC(=O)Nc1ccc(S(=O)(=O)N2CCOCC2)cc1)S(=O)(=O)c1ccc(Cl)cc1	6.9
SMILES	Insulin prom act
CN1c2ccccc2N(C)C1c1ccc2c(c1)OCO2	192.6
CCCSc1nc(C)cc(C)c1C(N)=O	8.1
Cc1ccc(-c2cc(C(=O)NCC3CCCO3)no2)cc1 (stereo not given)	8.6
O=C(c1ccco1)N1CCN(S(=O)(=O)Cc2ccc(Cl)cc2)CC1	420.0*
O=C(c1ccncc1)N1CCN(C(=O)c2cccs2)CC1	4.5
CC(C)c1ccc(NC(=O)CSc2ncccc2C(=O)Oc2cccc([N+](=O)[O-])c2)cc1	-3.2
CCNC(=O)C1CCCc2c1[nH]c1ccc(Cl)cc21 (stereo not given)	0.0
O=C(NCc1ccccn1)C1CCN(S(=O)(=O)c2ccccc2)CC1	0.0
Cc1c(C(=O)Nc2ccc(-c3nnc4n3CCCCC4)cc2)oc2ccc(Br)cc12	-6.7
CC(NC(=O)OCc1ccccc1)C(=O)NCC(=O)NC(Cc1ccc(OC(C)(C)C)cc1)C(=O)OC(C)(C)C (stereo not given)	6.9
CCOC(=O)N1CCC(NC(=O)c2cc(C(=O)Nc3ccc(S(=O)(=O)N4CCOCC4)cc3)ccc2CO)CC1	5.9
O=C1CN(C(=O)c2cc3ccccc3o2)c2ccccc2N1	2.9
O=C(NCc1ccccc1)c1ccco1	-9.5
CCOC(=O)c1c(NC(=O)CSc2nc3ccccc3c(=O)n2-c2ccccc2)sc(C(C)=O)c1C	163.3
CC(C)(C)OC(=O)N1CCN(c2ccc(CNC(=O)c3ccc(Cl)cc3)cc2)CC1	0.0
COc1ccccc1-c1noc(-c2ccccc2C(=O)Nc2ccccc2)n1	-71.4
Cc1c(Cl)cccc1NC(=O)CSCC(N)=O	207.7
COc1ccc(Br)cc1C(=O)Nc1nnn(C)n1	0.0
CCCCC(=O)Nc1ccc(C(=O)Nc2nnc(COC)s2)cc1	-3.4
CCn1c(COc2ccc(C)cc2)nnc1SCC(=O)NNC(=O)c1ccc(OC)cc1	3.4
CCOC(=O)COn1c(=O)c(=O)n(O)c2ccccc21	9.1
CNc1nc(C(=O)O)nc(N2CCOCC2)n1	272.2
CC(=O)Nc1ccc(S(=O)(=O)Nc2nccc(/C=C/c3ccc(Cl)cc3)n2)cc1	-61.1
CCCN(CCC)c1nc(N)nc(-c2cc(Cl)ccc2OC)n1	82.9*
O=C(c1c(F)c(F)c(F)c(F)c1F)N1CCN(c2cccc(C(F)(F)F)c2)CC1	0.0
Cc1ccc(NS(=O)(=O)c2cc(OCC(N)=O)c(C)cc2Cl)cc1	0.0
CCOC(=O)c1c(-c2ccccc2)oc2ccc(OC)cc12	0.0
CC1CCCC(C)N1C(=O)C1CCCCC1 (stereo not given)	-7.1

From PubChem BioAssay
